Laboratory results published in ChEMBL document CHEMBL1157359, “Binding of ceftobiprole and comparators to the penicillin-binding proteins of Escherichia coli, Pseudomonas aeruginosa, Staphylococcus aureus, and Streptococcus pneumoniae” (Antimicrob Agents Chemother, 2007).
Values after ≈ are worked out from the molar mass of the structure shown.

Key:
[1] = Inhibition of bocillin FL binding to Escherichia coli MC4100 penicillin-binding protein 3
In short: (§1)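 Isolated E. coli MC4100 PBPs were competed with 10 drug concentrations from 0.016 μg/ml to 8 μg/ml, then labeled with Bocillin FL. Fluorescent PBP bands were imaged. IC50 is the concentration giving 50% inhibition of Bocillin FL binding to each PBP relative to a no-drug control.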

[2] = Inhibition of bocillin FL binding to Escherichia coli MC4100 penicillin-binding protein 1b; in short: as §1
[3] = biological target: T1, Penicillin-binding protein 2 (Pseudomonas aeruginosa, UniProt Q9X6V3); test: Inhibition of bocillin FL binding to Pseudomonas aeruginosa PAO1 penicillin-binding protein 2
T1 sequence (Q9X6V3 whole entry): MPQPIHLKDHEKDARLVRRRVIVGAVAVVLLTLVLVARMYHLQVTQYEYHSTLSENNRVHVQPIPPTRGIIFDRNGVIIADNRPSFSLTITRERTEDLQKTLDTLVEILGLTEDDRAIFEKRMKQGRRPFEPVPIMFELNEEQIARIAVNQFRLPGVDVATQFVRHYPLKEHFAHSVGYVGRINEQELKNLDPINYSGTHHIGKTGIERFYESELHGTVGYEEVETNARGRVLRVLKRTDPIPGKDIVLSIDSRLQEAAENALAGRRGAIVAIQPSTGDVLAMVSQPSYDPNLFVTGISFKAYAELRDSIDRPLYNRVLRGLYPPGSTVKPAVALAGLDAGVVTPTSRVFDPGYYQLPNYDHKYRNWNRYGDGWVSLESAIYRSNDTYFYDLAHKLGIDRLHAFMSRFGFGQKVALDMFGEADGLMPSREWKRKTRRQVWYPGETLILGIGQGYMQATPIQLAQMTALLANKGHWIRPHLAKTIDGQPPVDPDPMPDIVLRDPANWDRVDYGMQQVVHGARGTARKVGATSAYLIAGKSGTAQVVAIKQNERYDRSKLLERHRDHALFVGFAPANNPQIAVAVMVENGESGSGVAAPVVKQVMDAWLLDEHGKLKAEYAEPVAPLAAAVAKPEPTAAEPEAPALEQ
In short: (§2)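 Isolated P. aeruginosa PAO1 PBPs; drug added at 10 concentrations, 0.06 μg/ml to 32 μg/ml, before Bocillin FL labeling. Labeled PBPs imaged. IC50 is the drug level cutting Bocillin FL binding by 50% versus a no-drug sample.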

[4] = biological target: T2, Cell shape peptidoglycan synthetase penicillin-binding protein 2 (Escherichia coli, UniProt Q2TL65); test: Inhibition of bocillin FL binding to Escherichia coli MC4100 penicillin-binding protein 2
T2 sequence (Q2TL65 whole entry): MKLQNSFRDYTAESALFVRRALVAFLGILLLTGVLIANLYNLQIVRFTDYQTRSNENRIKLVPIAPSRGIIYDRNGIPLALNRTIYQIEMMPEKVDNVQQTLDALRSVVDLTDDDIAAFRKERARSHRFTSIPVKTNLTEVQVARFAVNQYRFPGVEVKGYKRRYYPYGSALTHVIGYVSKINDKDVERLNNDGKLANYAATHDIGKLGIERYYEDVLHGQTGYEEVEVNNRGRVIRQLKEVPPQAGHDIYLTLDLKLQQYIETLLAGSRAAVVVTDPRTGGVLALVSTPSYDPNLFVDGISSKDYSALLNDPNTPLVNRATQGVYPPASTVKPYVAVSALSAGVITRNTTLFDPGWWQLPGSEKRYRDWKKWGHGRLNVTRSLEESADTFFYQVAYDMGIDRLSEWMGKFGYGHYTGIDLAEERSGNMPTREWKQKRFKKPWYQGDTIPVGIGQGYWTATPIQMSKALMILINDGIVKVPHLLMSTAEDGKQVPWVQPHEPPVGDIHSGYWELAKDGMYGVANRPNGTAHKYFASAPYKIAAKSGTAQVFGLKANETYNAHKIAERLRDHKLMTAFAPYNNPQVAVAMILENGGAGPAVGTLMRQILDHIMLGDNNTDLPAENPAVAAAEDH
In short: (§3)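 Isolated E. coli MC4100 PBPs; competition with drug at 10 concentrations, 0.016 μg/ml to 8 μg/ml, then Bocillin FL labeling. Gel bands visualized by imaging. IC50 is the concentration giving 50% inhibition of Bocillin FL binding relative to a no-drug control.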

[5] = Inhibition of bocillin FL binding to Escherichia coli MC4100 penicillin-binding protein 6; in short: as §1
[6] = Inhibition of bocillin FL binding to Pseudomonas aeruginosa PAO1 penicillin-binding protein 1a
In short: (§4)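 P. aeruginosa PAO1 PBPs were isolated and competed with 10 drug concentrations from 0.06 μg/ml to 32 μg/ml before Bocillin FL labeling. Bands were detected by fluorescence imaging. IC50 was taken as 50% inhibition of Bocillin FL binding versus the no-drug sample.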

[7] = Inhibition of bocillin FL binding to Pseudomonas aeruginosa PAO1 penicillin-binding protein 5/6; in short: as §2
[8] = Inhibition of bocillin FL binding to Escherichia coli MC4100 penicillin-binding protein 4; in short: as §1
[9] = Inhibition of bocillin FL binding to Escherichia coli MC4100 penicillin-binding protein 1a; in short: as §3
[10] = Inhibition of bocillin FL binding to Escherichia coli MC4100 penicillin-binding protein 5; in short: as §1
[11] = Inhibition of bocillin FL binding to Pseudomonas aeruginosa PAO1 penicillin-binding protein 4; in short: as §4
[12] = biological target: Penicillin-binding protein 3 (Pseudomonas aeruginosa, UniProt Q51504); test: Inhibition of bocillin FL binding to Pseudomonas aeruginosa PAO1 penicillin-binding protein 3; in short: as §2
[13] = biological target: T3, Penicillin-binding protein 1B (Pseudomonas aeruginosa, UniProt Q9X6W0); test: Inhibition of bocillin FL binding to Pseudomonas aeruginosa PAO1 penicillin-binding protein 1b; in short: as §2
T3 sequence (Q9X6W0 whole entry): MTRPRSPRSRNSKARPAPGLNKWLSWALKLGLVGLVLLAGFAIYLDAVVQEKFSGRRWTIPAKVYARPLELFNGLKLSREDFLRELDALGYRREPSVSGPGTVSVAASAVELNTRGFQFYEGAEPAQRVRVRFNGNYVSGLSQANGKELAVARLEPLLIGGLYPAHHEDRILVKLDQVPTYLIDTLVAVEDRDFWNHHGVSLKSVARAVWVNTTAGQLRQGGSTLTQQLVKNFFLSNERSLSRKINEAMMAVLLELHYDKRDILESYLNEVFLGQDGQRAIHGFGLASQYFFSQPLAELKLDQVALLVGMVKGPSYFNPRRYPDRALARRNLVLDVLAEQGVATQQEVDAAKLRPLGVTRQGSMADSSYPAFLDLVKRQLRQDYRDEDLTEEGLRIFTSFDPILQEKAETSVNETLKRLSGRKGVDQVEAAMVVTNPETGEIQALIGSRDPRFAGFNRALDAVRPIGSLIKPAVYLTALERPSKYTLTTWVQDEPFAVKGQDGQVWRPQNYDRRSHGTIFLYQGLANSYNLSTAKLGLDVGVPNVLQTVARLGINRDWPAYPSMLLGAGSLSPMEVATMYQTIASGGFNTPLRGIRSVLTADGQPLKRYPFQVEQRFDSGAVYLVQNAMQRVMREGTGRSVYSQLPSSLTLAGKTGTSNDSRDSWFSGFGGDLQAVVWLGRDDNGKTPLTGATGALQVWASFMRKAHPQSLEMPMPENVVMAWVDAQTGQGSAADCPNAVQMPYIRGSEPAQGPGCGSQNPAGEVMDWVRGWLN

Sequence of Penicillin-binding protein 3 (Q51504 whole entry): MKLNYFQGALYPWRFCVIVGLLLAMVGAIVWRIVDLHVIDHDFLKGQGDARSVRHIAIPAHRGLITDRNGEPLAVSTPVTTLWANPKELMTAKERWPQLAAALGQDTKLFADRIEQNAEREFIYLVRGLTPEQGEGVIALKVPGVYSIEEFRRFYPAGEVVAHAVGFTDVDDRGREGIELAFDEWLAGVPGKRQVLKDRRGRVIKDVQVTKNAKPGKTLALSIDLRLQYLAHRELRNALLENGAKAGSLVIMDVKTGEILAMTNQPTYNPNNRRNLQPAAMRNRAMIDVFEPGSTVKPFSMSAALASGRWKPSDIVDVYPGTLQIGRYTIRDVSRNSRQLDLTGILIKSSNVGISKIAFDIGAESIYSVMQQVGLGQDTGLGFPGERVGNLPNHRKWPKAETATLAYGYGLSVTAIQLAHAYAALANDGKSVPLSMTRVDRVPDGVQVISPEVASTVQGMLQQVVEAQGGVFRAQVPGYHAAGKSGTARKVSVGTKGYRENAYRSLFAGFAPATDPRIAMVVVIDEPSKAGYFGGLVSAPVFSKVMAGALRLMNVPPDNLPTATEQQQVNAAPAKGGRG

Row | Compound | IC50 [1] | IC50 [2] | IC50 [3] | IC50 [4] | IC50 [5] | IC50 [6] | IC50 [7] | IC50 [8] | IC50 [9] | IC50 [10] | IC50 [11] | IC50 [12] | IC50 [13]
1 | CO/N=C(\C(=O)N[C@@H]1C(=O)N2C(C(=O)[O-])=C(C[N+]3(C)CCCC3)CS[C@H]12)c1csc(N)n1 | 0.1 mg/L (≈ 0.208 µM) | 3.7 mg/L (≈ 7.7 µM) | 16.6 µM | 1.25 µM | > 4 mg/L | 0.1 mg/L (≈ 0.208 µM) | > 32 mg/L | > 4 mg/L | 2 mg/L (≈ 4.16 µM) | > 4 mg/L | 0.3 mg/L (≈ 0.624 µM) | 0.208 µM | 
2 | C[C@H]1[C@H](NC(=O)/C(=N\OC(C)(C)C(=O)O)c2csc(N)n2)C(=O)N1S(=O)(=O)O (stereo in doubt) [AZTREONAM] | 0.03 mg/L (≈ 0.0689 µM) | > 8 mg/L | 36.7 µM | > 18.4 µM | > 8 mg/L | 2 mg/L (≈ 4.59 µM) | > 16 mg/L | > 8 mg/L | > 8 mg/L | > 8 mg/L | 16 mg/L (≈ 36.7 µM) | 0.0689 µM | 
3 | C[C@@H](O)[C@H]1C(=O)N2C(C(=O)O)=C(SCCNC=N)C[C@H]12 [IMIPENEM ANHYDROUS] | 8 mg/L (≈ 26.7 µM) | 0.5 mg/L (≈ 1.67 µM) | 0.334 µM | 0.0334 µM | 0.1 mg/L (≈ 0.334 µM) | 0.5 mg/L (≈ 1.67 µM) | 2 mg/L (≈ 6.68 µM) | 0.01 mg/L (≈ 0.0334 µM) | 0.5 mg/L (≈ 1.67 µM) | 0.5 mg/L (≈ 1.67 µM) | 0.01 mg/L (≈ 0.0334 µM) | 0.334 µM | 1.67 µM
